Measured values collected from several papers.
Each line is one published result; the experiments were not run side by side.
PDPK1: 3-phosphoinositide-dependent protein kinase 1 (PDPK1, Homo sapiens, UniProt O15530)
PRSS1: Serine protease 1 (PRSS1, Homo sapiens, UniProt P07477)

`CNC(=O)c1ccc(-c2cnn3ccc(C(=O)N(C)c4ccc(Cl)c(C(=O)O)c4)cc23)cc1` gave an IC50 of over 30 µM (PDPK1; enzyme activity, inhibitor).
The IC50 of `O=C(O)C(F)(F)C(F)(F)C(F)(F)C(F)(F)C(F)(F)C(F)(F)C(F)(F)F` is reported as at least 50 µM (Aldo-keto reductase family 1 member C1 (AKR1C1, Homo sapiens, UniProt Q04828); enzyme activity, inhibitor).
For `COC(=O)c1cc(N(C)C(=O)c2ccn3ncc(-c4ccc(C(=O)O)cc4)c3c2)ccc1Cl`, the IC50 was over 30 µM (PDPK1; enzyme activity, inhibitor).
The IC50 of `CCC(C(=O)Nc1cc(NC2CCNC2)ccc1C)n1cc(Br)cc2nc(SCc3ccc(F)cc3)nc1-2` (centres unmarked) is reported as over 100 µM (PRSS1; enzyme activity, inhibitor).
For `C=CCc1ccc(OC)cc1`, the EC50 was over 600 µM (OR8H1 (Homo sapiens, UniProt Q8NGG4); cAMP, agonist, luciferase).
For `CCC(C(=O)Nc1cc(NC2CCOCC2)ccc1C)n1cc(Br)cc2nc(SCc3ccc(F)cc3)nc1-2` (centres unmarked), the IC50 was over 100 µM (PRSS1; enzyme activity, inhibitor).
`O=C(O)[C@H]1/C(=C/CO)O[C@@H]2CC(=O)N21` gave an IC50 of 249 µM (Carbapenem-hydrolyzing beta-lactamase KPC (KPC-2, Klebsiella pneumoniae, UniProt Q9F663); enzyme activity, inhibitor, absorbance; pH 7, with preincubation).
For `CC[C@H](C)[C@H](NC(=O)[C@H](CO)NC(=O)CNC(=O)[C@@H](NC(=O)[C@@H](NC(=O)[C@@H](NC(=O)CN)[C@@H](C)O)C(C)C)[C@@H](C)O)C(=O)N[C@@H](CC(C)C)C(=O)N[C@H](C(=O)N1CCC[C@H]1C(=O)N[C@H](C(=O)N[C@@H](CC(=O)O)C(=O)N[C@@H](Cc1ccc(O)cc1)C(=O)NCC(=O)N[C@H]1CSSC[C@@H](C(=O)N[C@@H](CO)C(=O)N[C@H](C(=O)N[C@@H](C)C(=O)N[C@@H](CCSC)C(=O)N[C@@H](Cc2ccc(O)cc2)C(=O)NCC(=O)NCC(=O)N[C@H](C(=O)N[C@H](C(=O)N[C@@H](CC(=O)O)C(=O)N2CCC[C@H]2C(=O)N[C@H](C(=O)N[C@@H](CCCNC(=N)N)C(=O)N[C@@H](Cc2ccccc2)C(=O)N2CCC[C@H]2C(=O)N[C@@H](CC(N)=O)C(=O)N[C@@H](C)C(=O)N[C@@H](Cc2c[nH]c3ccccc23)C(=O)N[C@@H](CCCNC(=N)N)C(=O)N[C@@H](CCC(=O)O)C(=O)N[C@@H](CC(C)C)C(=O)O)[C@@H](C)CC)[C@@H](C)CC)C(C)C)C(C)C)NC(=O)[C@H](CC(C)C)NC(=O)[C@H](Cc2ccccc2)NC(=O)[C@@H]2CCCN2C(=O)[C@H](CC(N)=O)NC(=O)[C@H](Cc2ccccc2)NC1=O)[C@@H](C)CC)[C@@H](C)O`, the IC50 was over 100 µM (Chymotrypsinogen A (Bos taurus, UniProt P00766); enzyme activity, inhibitor, fluorescence).
